Results reported in ChEMBL document CHEMBL1926509, “Discovery of pyrazolo[1,5-a]pyridines as p110α-selective PI3 kinase inhibitors” (Bioorg Med Chem, 2012).
Activity calls are given as the source filed them. No cut-off for these calls is given here.

What was measured:
[1] = Cytotoxicity against human NZB5 cells expressing wild type p110alpha assessed as inhibition of [3H]thymidine incorporation after 5 days; assay type: functional, cell-based
In short: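 Early-passage lab-derived lines in α-MEM with insulin, transferrin, selenite and 5% FBS. Seeded at 1000 cells/well; drug added in 10-fold steps up to 20 µM. Incubated five days under 5% O₂/5% CO₂/90% N₂, with ³H-thymidine (0.04 µCi/well) over the last 6 h. Duplicates per dose; least-squares exponential fit; IC50 is the concentration giving 50% less incorporation.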

[2] = Inhibition of DNA-PK
[3] = target: T1, Phosphatidylinositol 4,5-bisphosphate 3-kinase catalytic subunit alpha isoform (Homo sapiens, UniProt P42336); experiment: Inhibition of recombinant PI3K p110alpha using L-alpha-phosphatidylinositol as substrate and [gamma33P]ATP after 60 mins by thin layer chromatographic technique
T1 sequence (P42336 whole entry, canonical isoform): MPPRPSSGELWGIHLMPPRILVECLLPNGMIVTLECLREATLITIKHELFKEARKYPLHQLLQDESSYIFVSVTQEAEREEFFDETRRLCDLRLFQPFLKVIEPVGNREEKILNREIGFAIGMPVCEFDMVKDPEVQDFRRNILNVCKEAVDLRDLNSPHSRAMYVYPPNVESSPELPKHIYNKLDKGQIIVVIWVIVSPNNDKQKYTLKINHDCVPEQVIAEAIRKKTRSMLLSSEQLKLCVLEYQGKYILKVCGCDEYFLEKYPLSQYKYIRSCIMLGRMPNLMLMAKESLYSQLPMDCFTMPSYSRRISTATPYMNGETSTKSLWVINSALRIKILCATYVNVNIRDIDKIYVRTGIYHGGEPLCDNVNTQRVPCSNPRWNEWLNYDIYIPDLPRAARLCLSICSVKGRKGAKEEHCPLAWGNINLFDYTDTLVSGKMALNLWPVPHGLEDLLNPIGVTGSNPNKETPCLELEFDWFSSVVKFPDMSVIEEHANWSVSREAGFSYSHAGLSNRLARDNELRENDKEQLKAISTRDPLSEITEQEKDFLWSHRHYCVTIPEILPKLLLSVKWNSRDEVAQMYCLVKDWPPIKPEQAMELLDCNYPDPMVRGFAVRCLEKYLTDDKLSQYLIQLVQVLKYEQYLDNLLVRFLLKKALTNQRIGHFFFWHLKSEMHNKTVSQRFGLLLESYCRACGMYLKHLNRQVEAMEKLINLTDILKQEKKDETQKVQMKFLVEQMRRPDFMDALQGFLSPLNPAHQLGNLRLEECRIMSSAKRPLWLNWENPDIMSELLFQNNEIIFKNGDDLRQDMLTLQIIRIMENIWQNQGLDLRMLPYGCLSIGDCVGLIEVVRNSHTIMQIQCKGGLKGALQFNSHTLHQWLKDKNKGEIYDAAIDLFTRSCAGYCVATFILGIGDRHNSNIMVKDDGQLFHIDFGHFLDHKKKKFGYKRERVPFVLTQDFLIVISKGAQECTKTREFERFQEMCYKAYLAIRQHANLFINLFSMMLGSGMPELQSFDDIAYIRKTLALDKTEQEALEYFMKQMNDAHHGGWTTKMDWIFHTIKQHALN
In short: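 In-house recombinant class Ia PI3K isoform (0.1 µg) with L-α-phosphatidylinositol substrate in lipid kinase buffer (Tris–HCl pH 7.4, NaCl, EDTA), 1% DMSO final. Started with ATP mix (5 mM MgCl₂, 100 µM ATP plus [γ-³³P]ATP), 1 h at room temperature, stopped with 1 M HCl. Lipids extracted in two steps, separated by TLC, read by phosphorimager. Nine inhibitor concentrations; IC50 averaged over two experiments.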

[4] = target: T1, Phosphatidylinositol 4,5-bisphosphate 3-kinase catalytic subunit alpha isoform; details: 100 nM
[5] = target: T1, Phosphatidylinositol 4,5-bisphosphate 3-kinase catalytic subunit alpha isoform; details: 100 nM; remark: listed apart in the source
[6] = target: T2, Phosphatidylinositol 4,5-bisphosphate 3-kinase catalytic subunit alpha isoform (Homo sapiens, UniProt P42336, H1047R); experiment: Inhibition of PI3K […] H1047R mutant-mediated PKB phosphorylation at Thr308 in human HCT116 cells after 15 mins by immunoblot analysis; assay type: cell-based, HCT-116
T2 sequence (P42336 whole entry H1047R, canonical isoform): as the sequence (P42336 whole entry, canonical isoform) above, with H1047R counted along it
In short: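 HCT-116 cells in MEM alpha with 10% FBS and penicillin/streptomycin were seeded, grown 1 day, then serum-starved overnight. They were exposed to a range of inhibitor concentrations in DMSO (0.1% final) for 15 min, then stimulated with 500 nM insulin for 5 min. Phospho-PKB (Ser473 or Thr308) was detected by immunoblotting.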

[7] = tested on: HCT-116; experiment: Antitumor activity against human HCT116 cells xenografted in Rag1 knockout mouse assessed as tumor growth inhibition at 20 mg/kg, ip qd for 14 days relative to untreated control; assay type: functional; details: HCT-116, ip, 336 h, route intraperitoneal, read-out: GI
In short: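 Female specific-pathogen-free Rag1−/− mice, age-matched, inoculated subcutaneously with 5×10⁶ HCT-116 cells in PBS. Dosed ip at 20 mg/kg q.d. for 14 days in 7.5% DMSO/42.5% PEG-400/20% hydroxypropyl-β-cyclodextrin/30% water; controls received vehicle only; n = 7 per group. Tumour volume measured three times weekly; 1-way ANOVA with Holm-Sidak comparison at study end.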

[8] = target: Mitogen-activated protein kinase 14 (Homo sapiens) (UniProt Q16539); experiment: Inhibition of p38alpha assessed as residual activity at 1 uM
Mitogen-activated protein kinase 14 (Homo sapiens), sequence (Q16539 whole entry): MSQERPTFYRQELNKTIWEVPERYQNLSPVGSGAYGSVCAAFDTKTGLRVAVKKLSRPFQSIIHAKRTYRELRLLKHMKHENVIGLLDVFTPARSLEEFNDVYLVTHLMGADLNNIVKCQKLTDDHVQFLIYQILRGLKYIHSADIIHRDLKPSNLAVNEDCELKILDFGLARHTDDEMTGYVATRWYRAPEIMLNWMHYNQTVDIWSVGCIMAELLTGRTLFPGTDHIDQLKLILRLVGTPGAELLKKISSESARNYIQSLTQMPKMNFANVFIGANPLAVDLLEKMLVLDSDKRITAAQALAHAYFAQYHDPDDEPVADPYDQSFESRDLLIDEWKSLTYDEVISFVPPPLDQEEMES

[9] = target: High affinity nerve growth factor receptor (Homo sapiens) (UniProt P04629); experiment: Inhibition of TrkA assessed as residual activity at 1 uM
High affinity nerve growth factor receptor (Homo sapiens), sequence (P04629 33-796 limits assumed): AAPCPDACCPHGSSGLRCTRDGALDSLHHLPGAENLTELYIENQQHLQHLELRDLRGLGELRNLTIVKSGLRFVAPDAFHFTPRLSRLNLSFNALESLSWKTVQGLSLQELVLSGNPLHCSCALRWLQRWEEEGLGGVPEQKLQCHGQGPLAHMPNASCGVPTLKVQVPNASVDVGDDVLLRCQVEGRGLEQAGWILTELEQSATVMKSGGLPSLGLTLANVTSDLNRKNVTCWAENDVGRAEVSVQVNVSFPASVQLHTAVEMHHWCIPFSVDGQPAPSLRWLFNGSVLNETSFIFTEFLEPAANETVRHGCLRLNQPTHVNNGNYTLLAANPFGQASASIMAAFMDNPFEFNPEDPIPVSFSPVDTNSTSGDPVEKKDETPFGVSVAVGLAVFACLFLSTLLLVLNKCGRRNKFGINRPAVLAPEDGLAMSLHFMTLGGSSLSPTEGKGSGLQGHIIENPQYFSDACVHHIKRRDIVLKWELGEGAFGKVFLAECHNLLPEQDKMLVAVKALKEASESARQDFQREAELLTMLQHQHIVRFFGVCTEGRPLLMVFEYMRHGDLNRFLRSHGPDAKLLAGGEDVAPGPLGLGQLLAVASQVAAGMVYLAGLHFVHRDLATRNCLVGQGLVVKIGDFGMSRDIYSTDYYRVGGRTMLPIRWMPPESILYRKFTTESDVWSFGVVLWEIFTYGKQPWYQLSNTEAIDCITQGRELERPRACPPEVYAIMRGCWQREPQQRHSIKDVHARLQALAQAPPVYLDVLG

[10] = target: T2, Phosphatidylinositol 4,5-bisphosphate 3-kinase catalytic subunit alpha isoform; experiment: Inhibition of recombinant PI3K p110alpha H1047R mutant using L-alpha-phosphatidylinositol as substrate and [gamma33P]ATP after 60 mins by thin layer chromatographic technique
[11] = target: Misshapen-like kinase 1 (Homo sapiens) (UniProt Q8N4C8); experiment: Inhibition of MINK1 assessed as residual activity at 10 uM
Misshapen-like kinase 1 (Homo sapiens), sequence (Q8N4C8 whole entry, looked up, canonical isoform): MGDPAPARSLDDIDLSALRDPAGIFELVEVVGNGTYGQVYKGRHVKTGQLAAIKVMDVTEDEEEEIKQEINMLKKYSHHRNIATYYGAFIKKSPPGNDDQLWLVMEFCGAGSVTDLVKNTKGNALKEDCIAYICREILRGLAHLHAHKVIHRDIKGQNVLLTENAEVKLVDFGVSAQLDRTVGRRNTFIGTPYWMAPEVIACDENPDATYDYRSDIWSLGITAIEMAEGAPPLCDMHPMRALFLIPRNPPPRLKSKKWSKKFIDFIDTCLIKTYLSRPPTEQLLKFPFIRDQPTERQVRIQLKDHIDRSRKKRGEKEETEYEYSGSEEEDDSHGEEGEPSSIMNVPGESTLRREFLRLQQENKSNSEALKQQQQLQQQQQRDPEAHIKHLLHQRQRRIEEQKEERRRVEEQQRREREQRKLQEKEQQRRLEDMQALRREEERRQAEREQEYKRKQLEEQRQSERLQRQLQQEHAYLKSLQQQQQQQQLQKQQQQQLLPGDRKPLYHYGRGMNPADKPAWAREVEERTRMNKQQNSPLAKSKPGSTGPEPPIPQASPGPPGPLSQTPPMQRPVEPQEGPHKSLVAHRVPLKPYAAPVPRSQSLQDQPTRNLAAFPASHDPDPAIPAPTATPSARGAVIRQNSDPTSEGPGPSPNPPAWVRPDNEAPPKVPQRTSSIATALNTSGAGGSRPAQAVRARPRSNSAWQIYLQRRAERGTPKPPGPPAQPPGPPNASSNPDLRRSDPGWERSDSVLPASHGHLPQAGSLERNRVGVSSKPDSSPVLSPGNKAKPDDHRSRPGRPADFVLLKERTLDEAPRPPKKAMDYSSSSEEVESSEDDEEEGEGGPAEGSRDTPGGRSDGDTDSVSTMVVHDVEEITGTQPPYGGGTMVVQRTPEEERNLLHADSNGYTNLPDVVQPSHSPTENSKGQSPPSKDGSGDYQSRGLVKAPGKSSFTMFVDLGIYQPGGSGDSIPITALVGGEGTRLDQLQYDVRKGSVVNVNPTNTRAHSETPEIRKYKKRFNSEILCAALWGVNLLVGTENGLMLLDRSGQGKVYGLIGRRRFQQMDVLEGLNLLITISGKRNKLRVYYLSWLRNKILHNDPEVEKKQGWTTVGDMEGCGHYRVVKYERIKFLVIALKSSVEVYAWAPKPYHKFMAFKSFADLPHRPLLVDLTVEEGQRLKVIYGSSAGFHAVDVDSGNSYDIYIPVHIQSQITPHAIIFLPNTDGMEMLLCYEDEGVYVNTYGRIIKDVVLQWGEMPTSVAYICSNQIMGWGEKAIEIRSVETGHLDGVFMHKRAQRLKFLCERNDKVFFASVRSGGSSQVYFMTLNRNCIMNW

[12] = target: Phosphatidylinositol 4,5-bisphosphate 3-kinase catalytic subunit gamma isoform (Homo sapiens, UniProt P48736); experiment: Inhibition of PI3K p110gamma
Phosphatidylinositol 4,5-bisphosphate 3-kinase catalytic subunit gamma isoform, sequence (P48736 whole entry, canonical isoform): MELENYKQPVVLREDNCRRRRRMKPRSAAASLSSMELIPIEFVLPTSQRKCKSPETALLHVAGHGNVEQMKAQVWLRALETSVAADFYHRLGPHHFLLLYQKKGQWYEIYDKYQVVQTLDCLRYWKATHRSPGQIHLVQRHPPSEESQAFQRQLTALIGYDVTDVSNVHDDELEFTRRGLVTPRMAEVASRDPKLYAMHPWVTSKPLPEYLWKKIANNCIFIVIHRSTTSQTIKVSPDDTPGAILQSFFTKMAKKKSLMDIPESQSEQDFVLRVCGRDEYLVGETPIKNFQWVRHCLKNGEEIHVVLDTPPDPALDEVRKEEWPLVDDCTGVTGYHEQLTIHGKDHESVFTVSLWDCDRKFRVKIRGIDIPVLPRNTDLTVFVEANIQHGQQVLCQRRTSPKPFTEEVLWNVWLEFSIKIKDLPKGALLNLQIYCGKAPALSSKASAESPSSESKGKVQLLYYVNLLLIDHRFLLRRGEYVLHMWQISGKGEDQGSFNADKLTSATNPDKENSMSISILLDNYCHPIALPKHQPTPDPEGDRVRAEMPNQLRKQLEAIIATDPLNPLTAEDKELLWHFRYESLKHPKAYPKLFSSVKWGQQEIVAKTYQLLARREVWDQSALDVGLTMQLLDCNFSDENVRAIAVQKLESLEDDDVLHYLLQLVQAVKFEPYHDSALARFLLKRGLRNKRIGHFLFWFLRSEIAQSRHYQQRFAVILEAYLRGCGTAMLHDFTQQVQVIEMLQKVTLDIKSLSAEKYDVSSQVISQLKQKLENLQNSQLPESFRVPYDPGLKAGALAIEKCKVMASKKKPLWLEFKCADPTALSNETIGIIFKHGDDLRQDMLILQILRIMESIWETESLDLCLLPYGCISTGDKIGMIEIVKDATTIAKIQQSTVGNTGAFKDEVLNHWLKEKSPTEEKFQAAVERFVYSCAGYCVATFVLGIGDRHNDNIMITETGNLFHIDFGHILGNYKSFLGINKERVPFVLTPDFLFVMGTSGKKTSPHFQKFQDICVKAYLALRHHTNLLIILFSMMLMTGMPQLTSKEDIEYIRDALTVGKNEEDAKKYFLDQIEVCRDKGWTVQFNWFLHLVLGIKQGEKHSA
In short: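 Recombinant PI3K isoform made in-house, mixed with phosphatidylinositol substrate and inhibitor in 1% DMSO. Lipid kinase buffer (2× stock: 40 mM Tris-HCl pH 7.4, 200 mM NaCl, 1 mM EDTA). Started with ATP/MgCl₂ (5 mM)/[γ-³³P]ATP mix, 1 h at room temperature, stopped with 1 M HCl. Lipids extracted, separated by TLC and read by phosphorimager. Nine concentrations, run twice, IC50s averaged.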

[13] = tested on: Mus musculus; experiment: Toxicity in human HCT116 cells xenografted Rag1 knockout mouse assessed as mortality at 20 mg/kg, ip qd for 14 days; assay type: organism-based, HCT-116; set-up: dose 20 mg/kg, route intraperitoneal; details: in vivo, 336 h
In short: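 Age-matched specific pathogen-free female Rag1-/- mice bearing subcutaneous HCT-116 tumours (5 × 10⁶ cells inoculated in PBS), n = 7 per group. Drug given ip at 20 mg/kg once daily for 14 days in 7.5% DMSO/42.5% PEG-400/20% 2-hydroxypropyl-β-cyclodextrin/30% water; controls received vehicle alone. Bodyweight recorded daily; mice culled when weight loss exceeded 20% of starting weight.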

[14] = Inhibition of PKA assessed as residual activity at 10 uM

Compound `Cc1ccc([N+](=O)[O-])cc1S(=O)(=O)N(C)/N=C/c1cnn2ccc(C#N)cc12` has an IC50 [1] of 60 nM, an IC50 [2] of 1.1 nM and an IC50 [3] of 0.9 nM. For the same compound, the inhibition [4] was “inactive”, the inhibition [5] was “inactive” and the IC50 [6] was 26 nM. The inhibition in vivo at 20 mg/kg [7] was 39.1%, the Activity [8] was 18% and the Activity [9] was 19%. For the same compound, the IC50 [10] was 0.5 nM, the Activity [11] was 2% and the IC50 [12] was 14 nM. For the same compound, the Activity [13] was “Non-toxic” and the Activity [14] was 1%.
